Test results reported in ChEMBL document CHEMBL1933020, “A novel series of glucagon receptor antagonists with reduced molecular weight and lipophilicity” (Bioorg Med Chem Lett, 2012).
Converted amounts (≈) assume the structure as drawn.

What was measured:
[1] = Lipophilicity, log D of the compound in octanol-phosphate buffer at pH 7.4; format: physicochemical; details: octanol/phosphate buffer, read-out: logD
Outline: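 Shake-flask partition between octanol and buffer at pH 7.4.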

[2] = Cytotoxicity against human THLE cells after 72 hrs; format: cell-based; details: thle
Outline: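 Transformed human liver epithelial (THLE) cells were exposed to compound for 72 h. Cytotoxicity was read as cellular ATP depletion and reported as the concentration predicted to kill 50% of cells.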

[3] = Kinetic solubility of the compound at pH 6.5; format: physicochemical; details: buffer, read-out: Kinetic_solubility
Rattus norvegicus [4] = assay: Half life in Wistar-Han rat at 1 mg/kg, iv and 5 mg/kg, po; format: ADME, organism-based; details: in vivo
Outline: (§1)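 Wistar-Han rats were dosed at 1 mg/kg i.v. and 5 mg/kg p.o.; pharmacokinetic parameters were derived from the plasma profiles.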

Glucagon receptor = Glucagon receptor (Homo sapiens, UniProt P47871); assay: Displacement of [125I]Glucagon-Cex from human GCGR
Outline: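 Displacement of [125I]glucagon-Cex from membranes containing the human glucagon receptor, run with 0.2% BSA. Values are geometric means of n ≥ 2 determinations.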

[5] = target: Glucagon-like peptide 1 receptor (Homo sapiens, UniProt P43220); assay: Displacement of [125I]GLP-1 from human GLP1R
Outline: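 Displacement of [125I]GLP-1 from membranes expressing the human GLP-1 receptor.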

[6] = Plasma concentration in Wistar-Han rat at 30 mg/kg, iv after 11 mins; format: ADME, organism-based; parameters: dose 30 mg/kg, route intravenous
Outline: (§2)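 Wistar-Han rats received compound or vehicle i.v. at t = 0 (1, 10 or 30 mg/kg), then a 3 µg/kg i.v. glucagon bolus at 15 min. Blood glucose was sampled at 0, 10, 26, 32, 50 and 80 min, and compound plasma levels were measured. n = 6 rats per dose group.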

Rattus norvegicus [7] = assay: Volume of distribution at steady state in Wistar-Han rat at 1 mg/kg, iv and 5 mg/kg, po; format: ADME, organism-based; details: in vivo; outline: as §1
Rattus norvegicus [8] = assay: Antidiabetic activity in Wistar-Han rat assessed as reduction in glucagon-induced blood glucose excursion at 1 mg/kg, iv after 11 mins; format: functional; parameters: scale not given: the % may be the effect or the level left; outline: as §2
[9] = Permeability across low transporter-containing MDCK2 cells; format: ADME, cell-based, Canis lupus familiaris, MDCK-II; details: dog, MDCK; read-out: permeability
Rattus norvegicus [10] = assay: Antidiabetic activity in Wistar-Han rat assessed as reduction in glucagon-induced blood glucose excursion at 10 mg/kg, iv after 11 mins; format: functional; parameters: scale not given: the % may be the effect or the level left; outline: as §2
Rattus norvegicus [11] = assay: Oral bioavailability in Wistar-Han rat at 5 mg/kg; format: ADME, organism-based; details: in vivo; outline: as §1
[12] = Plasma concentration in Wistar-Han rat at 1 mg/kg, iv after 11 mins; format: ADME, organism-based; parameters: dose 1 mg/kg, route intravenous; outline: as §2
[13] = target: T1, Gastric inhibitory polypeptide receptor (Homo sapiens, UniProt P48546); assay: Displacement of [125I]GIP from human GIPR
T1 sequence (P48546 whole entry): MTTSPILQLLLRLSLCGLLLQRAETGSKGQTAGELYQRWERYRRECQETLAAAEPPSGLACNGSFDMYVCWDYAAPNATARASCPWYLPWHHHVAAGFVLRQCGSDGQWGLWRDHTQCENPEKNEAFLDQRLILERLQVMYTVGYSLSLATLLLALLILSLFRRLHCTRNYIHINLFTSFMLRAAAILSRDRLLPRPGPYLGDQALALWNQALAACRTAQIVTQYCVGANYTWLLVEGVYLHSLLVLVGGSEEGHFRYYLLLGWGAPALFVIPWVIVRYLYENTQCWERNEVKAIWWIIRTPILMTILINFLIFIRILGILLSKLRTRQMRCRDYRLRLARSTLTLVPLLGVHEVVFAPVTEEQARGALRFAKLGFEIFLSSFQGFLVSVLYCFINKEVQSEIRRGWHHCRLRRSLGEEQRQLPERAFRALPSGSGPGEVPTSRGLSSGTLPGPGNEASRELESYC

[14] = Plasma concentration in Wistar-Han rat at 10 mg/kg, iv after 11 mins; format: ADME, organism-based; parameters: dose 10 mg/kg, route intravenous; outline: as §2
[15] = target: Glucagon receptor (Rattus norvegicus) (UniProt P30082); assay: Antagonist activity at rat GCGR assessed as inhibition of glucagon-induced cAMP production
[16] = Apparent intrinsic clearance in rat liver microsomes; format: ADME, Microsome; details: read-out: CLH
Rattus norvegicus [17] = assay: Antidiabetic activity in Wistar-Han rat assessed as reduction in glucagon-induced blood glucose excursion at 30 mg/kg, iv after 11 mins; format: functional; parameters: scale not given: the % may be the effect or the level left; outline: as §2

Glucagon receptor, sequence (P47871 whole entry): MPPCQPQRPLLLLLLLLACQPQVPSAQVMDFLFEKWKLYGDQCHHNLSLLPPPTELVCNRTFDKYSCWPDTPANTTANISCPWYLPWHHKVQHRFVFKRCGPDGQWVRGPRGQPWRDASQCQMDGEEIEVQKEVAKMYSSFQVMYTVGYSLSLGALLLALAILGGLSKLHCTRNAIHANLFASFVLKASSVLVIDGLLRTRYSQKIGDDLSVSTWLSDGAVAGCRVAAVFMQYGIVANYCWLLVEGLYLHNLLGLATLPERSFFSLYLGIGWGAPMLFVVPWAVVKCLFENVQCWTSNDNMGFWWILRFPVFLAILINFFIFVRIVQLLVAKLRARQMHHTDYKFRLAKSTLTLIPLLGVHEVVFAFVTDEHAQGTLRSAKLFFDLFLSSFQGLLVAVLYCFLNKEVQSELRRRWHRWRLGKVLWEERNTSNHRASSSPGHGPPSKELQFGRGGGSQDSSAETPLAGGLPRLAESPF
Glucagon-like peptide 1 receptor, sequence (P43220 whole entry): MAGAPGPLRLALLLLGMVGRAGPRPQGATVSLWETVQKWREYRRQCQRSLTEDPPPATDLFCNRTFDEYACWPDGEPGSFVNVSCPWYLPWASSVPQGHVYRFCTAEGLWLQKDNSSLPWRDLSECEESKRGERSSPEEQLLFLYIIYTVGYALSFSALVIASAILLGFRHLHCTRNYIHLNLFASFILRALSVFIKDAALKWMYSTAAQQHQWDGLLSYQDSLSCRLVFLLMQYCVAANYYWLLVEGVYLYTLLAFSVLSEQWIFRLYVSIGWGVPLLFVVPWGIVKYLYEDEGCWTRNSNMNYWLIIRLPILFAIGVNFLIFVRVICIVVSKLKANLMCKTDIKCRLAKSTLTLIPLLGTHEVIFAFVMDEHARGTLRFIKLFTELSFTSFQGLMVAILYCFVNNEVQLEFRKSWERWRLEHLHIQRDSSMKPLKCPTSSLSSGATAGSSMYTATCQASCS

SMILES: O=C(O)CCNC(=O)c1ccc(C(Nc2cnn(-c3ccc(C(F)(F)F)cc3)c2)C2CCCC2)cc1 (single isomer, unassigned; (+))
- logD [1]: 2.27
- IC50 [2]: 235000 nM
- solubility kinetic [3]: 320 µM (≈ 160 µg/mL)
- t1/2 (Rattus norvegicus [4]): 24 min
- Ki (Glucagon receptor): 9 nM
- Ki [5]: 3340 nM
- concentration at 11 min [6]: 21000 ng/mL
- Vdss (Rattus norvegicus [7]): 1.27 L/kg
- Activity (Rattus norvegicus [8]): 12%
- Papp [9]: 6.34 ×10⁻⁶ cm/s
- Activity (Rattus norvegicus [10]): 20%
- F (Rattus norvegicus [11]): 2%
- concentration at 11 min [12]: 300 ng/mL
- Ki [13]: 152 nM
- concentration at 11 min [14]: 2280 ng/mL
- Kb [15]: 2340 nM
- CLint scaled [16]: < 25 mL/min/kg
- Activity (Rattus norvegicus [17]): 24%
